We go through four substances from article PMC12257300 (RSC Advances, 2025).

The nature of data set [1]: Gelation by inverted tube test / minimum gelation concentration. Type of data set: physicochemical. The settings on record: 1 w/v% of sequence + 1 w/v% H-FQFQFK-NH2 in PBS. The essentials:
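Gels formed by adding PBS to the peptide acetate salt in a tube, then repeated vortexing (1 min) and sonication (5 min), and resting overnight at room temperature before assessment.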

A short description of data set [2]: Rheology, shear recovery experiment. The settings on record: 2 w/v% P4 biogel, shear strain 50%, 1 Hz, 25 °C. It is filed as physicochemical. The essentials: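 Hydrogel (350 μL) loaded on a 25 mm plate and rested 5 min. G′ and G′′ were recorded for 60 s at 1 Hz and 1% strain, then strain was raised to 50% for 30 s. The cycle was repeated 4 times under a 1 N normal force at 25 °C, in threefold.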

The conditions of data set [3]: soft Fmoc-WWRR-NH2 based hydrogels; cited from earlier work.

*: point of attachment. Fmoc = O=C(OCC1c2ccccc2-c2ccccc21)*

For H-WRWRFQFQFK-NH2 [P2, H-WRWRFQFQFK-NH2], the “Gelation behavior of co-formulation with parent peptide (inverted tube test)” value in data set [1] is reported as “self-supporting hydrogels”.

For H-RWRWQFQFK-NH2 [P4, H-RWRWQFQFK-NH2], the “tan δ at increased shear strain” value in data set [2] was 0.6. For the substance Fmoc-WWRR-NH2, the “Storage modulus G′ of reported hydrogel” value in data set [3] was about 100 Pa. As for H-RRWWQFQFK-NH2 [P5, H-RRWWQFQFK-NH2], the “Gelation behavior of co-formulation with parent peptide (inverted tube test)” value in data set [1] is on record as “self-supporting hydrogels”.
